# Data: ChEMBL document CHEMBL1148355, “Inhibition of group IVA cytosolic phospholipase A2 by novel 2-oxoamides in vitro, in cells, and in vivo” (J Med Chem, 2004)
# pIC50: −log10 of the molar value.
# Columns and labels:
# [1] = target: T1, Cytosolic phospholipase A2 (Homo sapiens) (UniProt P47712); experiment: Percent inhibition of human GIVA PLA2 by the compound at a concentration (mole fraction) of 0.01
# T1 sequence (whole entry): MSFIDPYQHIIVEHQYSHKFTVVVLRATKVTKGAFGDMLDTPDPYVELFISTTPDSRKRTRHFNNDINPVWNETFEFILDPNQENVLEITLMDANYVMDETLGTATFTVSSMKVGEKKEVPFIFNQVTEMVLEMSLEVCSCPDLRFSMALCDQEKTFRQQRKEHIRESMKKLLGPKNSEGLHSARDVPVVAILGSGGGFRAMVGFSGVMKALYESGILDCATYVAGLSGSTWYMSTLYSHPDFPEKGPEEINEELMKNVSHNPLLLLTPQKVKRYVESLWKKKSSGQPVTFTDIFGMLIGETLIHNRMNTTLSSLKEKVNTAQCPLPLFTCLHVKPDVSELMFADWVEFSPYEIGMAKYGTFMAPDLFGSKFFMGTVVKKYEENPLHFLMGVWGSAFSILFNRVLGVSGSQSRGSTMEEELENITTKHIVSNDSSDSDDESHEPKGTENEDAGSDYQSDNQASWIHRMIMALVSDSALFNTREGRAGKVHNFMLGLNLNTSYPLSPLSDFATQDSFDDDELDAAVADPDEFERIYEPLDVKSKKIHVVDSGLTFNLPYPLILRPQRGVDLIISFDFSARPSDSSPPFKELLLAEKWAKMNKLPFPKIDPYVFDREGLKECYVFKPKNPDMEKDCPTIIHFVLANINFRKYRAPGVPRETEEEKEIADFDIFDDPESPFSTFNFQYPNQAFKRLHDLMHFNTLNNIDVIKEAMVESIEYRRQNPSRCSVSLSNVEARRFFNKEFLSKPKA
# Procedure, shortened: (§1)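 GIVA PLA2 activity measured on mixed micelles of TX-100 (400 μM), 1-palmitoyl-2-[14C]arachidonoyl PC (97 μM) and PIP2 (3 μM, 0.6 mol %). Inhibitor surface mole fraction varied within the micelles; percent inhibition calculated relative to a DMSO control. Xi(50) is the mole fraction giving 50% inhibition, obtained by a logarithmic or linear fit.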
# [2] = target: T1, Cytosolic phospholipase A2 (Homo sapiens); experiment: Percent inhibition of human GIVA PLA2 by the compound at a concentration (mole fraction) of 0.02; procedure, shortened: as §1
# Mus musculus [3] = organism: Mus musculus; experiment: Tested on P388D1 macrophage-like cell line (AA-derived products) for inhibition of the GIVA PLA2 in the long-term lipopolysaccharide; assay type: functional, organism-based
# Rattus norvegicus [4] = experiment: Compound was tested for in vivo analgesic activity in rat; assay type: functional
# [5] = target: T1, Cytosolic phospholipase A2 (Homo sapiens); experiment: Mole fraction of compound in the total substrate interface required to inhibit human GIVA PLA2 by 50%; procedure, shortened: as §1
# Mus musculus [6] = organism: Mus musculus; experiment: Tested on P388D1 macrophage-like cell line (PGE2 production) for inhibition of the GIVA PLA2 in the long-term lipopolysaccharide; assay type: functional, organism-based
# Procedure, shortened: (§2)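 P388D1 murine macrophages plated at 10^6 cells/well and left to adhere overnight. Starved 1 h in 0.2% FCS medium. Compound added in DMSO (<0.5% v/v) 30 min before 100 ng/mL LPS for 18 h. Medium PGE2 measured by enzyme immunoassay and normalized to DMSO/LPS controls. IC50 taken from a logarithmic fit.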
# Rattus norvegicus [7] = experiment: Compound was tested for in vivo antiinflammatory activity in rat; assay type: functional, organism-based
# Procedure, shortened: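 Carrageenan paw edema in Fisher 344 rats (150–200 g), both sexes. Edema induced by 0.1 mL 2% w/v carrageenan in saline, intradermal into the right footpad. Compound suspended in Tween 80/water and given ip at the same time. Rats killed at 3.5 h, injected minus uninjected paw weight taken, and % inhibition calculated vs water controls. Four concentrations tested, two groups of five; mean of two experiments.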
# [8] = target: T1, Cytosolic phospholipase A2 (Homo sapiens); experiment: Percent inhibition of human GIVA PLA2 by the compound at a concentration (mole fraction) of 0.08; procedure, shortened: as §1
# [9] = target: T1, Cytosolic phospholipase A2 (Homo sapiens); experiment: Percent inhibition of human GIVA PLA2 by the compound at a concentration (mole fraction) of 0.05; procedure, shortened: as §1
# Mus musculus [10] = organism: Mus musculus; experiment: Compound was tested on P388D1 macrophage-like cell line (PGE2 production) for inhibition of the GIVA PLA2 in the long-term lipopolysaccharide; assay type: functional, organism-based; procedure, shortened: as §2
# Mus musculus [11] = organism: Mus musculus; experiment: Compound was tested on P388D1 macrophage-like cell line (AA-derived products) for inhibition of the GIVA PLA2 in the long-term lipopolysaccharide; assay type: functional, organism-based
# [12] = in the assay text read “of 0.091” for “of 0.01”
structure (smiles),measurement,setting,value
CCCCCCCC/C=C\CCCCCCCCNC(=O)C(=O)CCCCC,inhibition,[1],0%
CCCCCCCCCCCCCCC(=O)C(=O)NCCCCC,inhibition,[2],22%
CCCCCCCCCCCCCCC(=O)C(=O)NCCCC(=O)O,pIC50,Mus musculus [3],5.07
same,Analgesic activity,Rattus norvegicus [4],93%
same,X1(50),[5],0.017
same,pIC50,Mus musculus [6],5.11
same,EC50,Rattus norvegicus [7],0.01 mmol/kg
CCCCCCCCCCOC[C@@H](CCC(=O)O)NC(=O)C(=O)CCCCCCCCCC,X1(50),[5],0.047
CCCCCCCCCCCCCC(=O)C(=O)N[C@@H](CCCC)CCC(=O)O,X1(50),[5],0.01
CCCCCCCCCCC(=O)C(=O)N[C@H](CCC(=O)O)CC(C)C,X1(50),[5],0.021
NC(=O)C(=O)CCCCc1ccccc1,inhibition,[1],0%
CCCCCCC(=O)C(=O)N[C@H](CCC(=O)O)Cc1ccccc1,inhibition,[1]; [12],24%
CCCCCCCCCCCCCCC(=O)C(=O)NCCCC(=O)OC,inhibition,[8],0%
CCCCCCCCCCC(=O)C(=O)N[C@H](CCCC)CCC(=O)O,X1(50),[5],0.068
CCCCCCCCCCCCCC(=O)C(N)=O,inhibition,[1],0%
CCCCCCCCCCOC[C@H](CCC(=O)O)NC(=O)C(=O)CCCCCCCCCC,X1(50),[5],0.045
CCCCCCCCCCCCCC(=O)C(=O)N[C@H](CCC(=O)O)Cc1ccccc1,X1(50),[5],0.035
CCCCCCC(=O)C(=O)NCCCC(=O)O,inhibition,[9],0%
CCCCCCCCCCC(=O)C(=O)N1CCC[C@H]1CCC(=O)O,inhibition,[1]; [12],0%
CCCCCCCC/C=C\CCCCCCCCNC(=O)C(=O)CCCCCCCCCCCCCC,inhibition,[9],0%
CCCCCCCCCCCCCCCC(=O)NCCCC(=O)O,inhibition,[8],22%
CCCCCCCCCCCCCC(=O)C(=O)N[C@H](CCC(=O)O)CC(C)C,pIC50,Mus musculus [10],5.00
same,Analgesic activity,Rattus norvegicus [4],69%
same,pIC50,Mus musculus [11],5.34
same,X1(50),[5],0.017
same,EC50,Rattus norvegicus [7],0.008 mmol/kg
CCCCCCCCCCCCCC(=O)C(=O)N1CCC[C@H]1CCC(=O)O,inhibition,[1]; [12],24%
CCCCCCCCCCCCCC(=O)C(=O)N[C@@H](C)CCC(=O)O,X1(50),[5],0.021
CCCCCCCCCCC(=O)C(=O)N[C@@H](CCCC)CCC(=O)O,pIC50,Mus musculus [10],5.24
same,Analgesic activity,Rattus norvegicus [4],63%
same,pIC50,Mus musculus [11],5.12
same,X1(50),[5],0.009
same,EC50,Rattus norvegicus [7],0.1 mmol/kg
CCCCCCCCCCCCCCCCNC(=O)C(=O)CC,inhibition,[1],0%
